Test results: ChEMBL document CHEMBL1152967, “Scalarane-based sesterterpenoid RCE-protease inhibitors isolated from the Indonesian marine sponge Carteriospongia foliascens” (J Nat Prod, 2009)
Values after ≈ are worked out from the molar mass of the structure shown.

Test system: Caco-2
Assay: Cytotoxicity against human Caco-2 cells harboring wild type Ras after 3 days
Type: functional, cell-based
Details: Caco-2, 72 h

Row | Structure (SMILES) | IC50 [µg/mL]
1 | CCC(O)CC(=O)O[C@H]1C[C@@H]2[C@@]3(C)CCC[C@](C)(CC)[C@@H]3CC[C@@]2(C)[C@@H]2C=CC3=C(C(=O)OC3(C)O)[C@@]12C (stereo not given in full) | 6.2 (≈ 11.7 µM)
2 | CCO[C@@H]1C[C@H]2[C@]3(C)CC[C@H]4[C@@](C)(CC)CCC[C@]4(C)[C@H]3C[C@H](OC(=O)CC(O)C(C)C)[C@]2(C)C2=C1C(C)(O)OC2=O (stereo not given in full) | 4.2 (≈ 7.13 µM)
3 | CC[C@@]1(C)CCC[C@]2(C)[C@H]3C[C@H](OC(=O)CC(O)C(C)C)[C@]4(C)C=C(C(C)=O)[C@H](O)C[C@H]4[C@]3(C)CC[C@@H]12 (stereo not given in full) | 3.4 (≈ 6.58 µM)
4 | CCC(O)CC(=O)O[C@H]1C[C@H]2[C@@](C)(CC[C@H]3[C@@](C)(CC)CCC[C@]23C)[C@@H]2C[C@@H](O)C(C(C)=O)=C[C@@]12C (stereo not given in full) | > 10

Target: T1, CAAX prenyl protease 2 (Homo sapiens, UniProt Q9Y256)
T1 sequence (Q9Y256 whole entry): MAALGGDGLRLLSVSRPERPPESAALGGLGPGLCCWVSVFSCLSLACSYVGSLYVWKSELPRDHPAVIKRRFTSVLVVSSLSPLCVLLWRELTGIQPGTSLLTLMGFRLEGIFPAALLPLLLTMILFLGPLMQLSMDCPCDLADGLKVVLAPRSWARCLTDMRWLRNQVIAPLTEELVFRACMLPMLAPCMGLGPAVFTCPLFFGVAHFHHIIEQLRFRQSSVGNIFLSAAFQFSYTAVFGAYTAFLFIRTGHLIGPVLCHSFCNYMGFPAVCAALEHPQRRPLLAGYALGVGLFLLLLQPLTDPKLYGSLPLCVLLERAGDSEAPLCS
Assay: Inhibition of human RCE1
Details: not given
Summary of the method: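 Substrate was a fluorescent-labeled peptide from the carboxy terminus of farnesylated K-Ras. Cleavage was analyzed by reversed-phase HPLC. IC50 is reported in µg/mL.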

Row | IC50 [µM] | Structure (SMILES)
5 | 17 | CCC(O)CC(=O)O[C@H]1C[C@@H]2[C@@]3(C)CCC[C@](C)(CC)[C@@H]3CC[C@@]2(C)[C@@H]2C=CC3=C(C(=O)OC3(C)O)[C@@]12C (stereo not given in full)
6 | 7.31 | CCO[C@@H]1C[C@H]2[C@]3(C)CC[C@H]4[C@@](C)(CC)CCC[C@]4(C)[C@H]3C[C@H](OC(=O)CC(O)C(C)C)[C@]2(C)C2=C1C(C)(O)OC2=O (stereo not given in full)
7 | 73.5 | CC[C@@]1(C)CCC[C@]2(C)[C@H]3C[C@H](OC(=O)CC(O)C(C)C)[C@]4(C)C=C(C(C)=O)[C@H](O)C[C@H]4[C@]3(C)CC[C@@H]12 (stereo not given in full)
8 | > 199 | CCC(O)CC(=O)O[C@H]1C[C@H]2[C@@](C)(CC[C@H]3[C@@](C)(CC)CCC[C@]23C)[C@@H]2C[C@@H](O)C(C(C)=O)=C[C@@]12C (stereo not given in full)

Test system: PC-3
Assay: Cytotoxicity against human PC3 cells harboring mutated PTEN and p53 after 3 days
Type: functional, cell-based
Details: PC-3, 72 h

Row | Structure (SMILES) | IC50 [µg/mL]
9 | CCC(O)CC(=O)O[C@H]1C[C@@H]2[C@@]3(C)CCC[C@](C)(CC)[C@@H]3CC[C@@]2(C)[C@@H]2C=CC3=C(C(=O)OC3(C)O)[C@@]12C (stereo not given in full) | 3.7 (≈ 7 µM)
10 | CCO[C@@H]1C[C@H]2[C@]3(C)CC[C@H]4[C@@](C)(CC)CCC[C@]4(C)[C@H]3C[C@H](OC(=O)CC(O)C(C)C)[C@]2(C)C2=C1C(C)(O)OC2=O (stereo not given in full) | 3.2 (≈ 5.43 µM)
11 | CC[C@@]1(C)CCC[C@]2(C)[C@H]3C[C@H](OC(=O)CC(O)C(C)C)[C@]4(C)C=C(C(C)=O)[C@H](O)C[C@H]4[C@]3(C)CC[C@@H]12 (stereo not given in full) | 3.8 (≈ 7.35 µM)
12 | CCC(O)CC(=O)O[C@H]1C[C@H]2[C@@](C)(CC[C@H]3[C@@](C)(CC)CCC[C@]23C)[C@@H]2C[C@@H](O)C(C(C)=O)=C[C@@]12C (stereo not given in full) | > 10

Test system: LoVo
Assay: Cytotoxicity against human LoVo cells harboring mutated K-Ras after 3 days
Type: functional, cell-based
Details: 72 h

Row | Structure (SMILES) | IC50 [µg/mL]
13 | CCC(O)CC(=O)O[C@H]1C[C@@H]2[C@@]3(C)CCC[C@](C)(CC)[C@@H]3CC[C@@]2(C)[C@@H]2C=CC3=C(C(=O)OC3(C)O)[C@@]12C (stereo not given in full) | 3.4 (≈ 6.43 µM)
14 | CCO[C@@H]1C[C@H]2[C@]3(C)CC[C@H]4[C@@](C)(CC)CCC[C@]4(C)[C@H]3C[C@H](OC(=O)CC(O)C(C)C)[C@]2(C)C2=C1C(C)(O)OC2=O (stereo not given in full) | 2.9 (≈ 4.93 µM)
15 | CC[C@@]1(C)CCC[C@]2(C)[C@H]3C[C@H](OC(=O)CC(O)C(C)C)[C@]4(C)C=C(C(C)=O)[C@H](O)C[C@H]4[C@]3(C)CC[C@@H]12 (stereo not given in full) | 7.6 (≈ 14.7 µM)
16 | CCC(O)CC(=O)O[C@H]1C[C@H]2[C@@](C)(CC[C@H]3[C@@](C)(CC)CCC[C@]23C)[C@@H]2C[C@@H](O)C(C(C)=O)=C[C@@]12C (stereo not given in full) | > 10

Test system: not listed separately
Assay: Cytotoxicity against human MDA468 cells harboring mutated PTEN and p53 after 3 days
Type: functional, cell-based
Details: MDA-MB-468, 72 h

Row | Structure (SMILES) | IC50 [µg/mL]
17 | CCC(O)CC(=O)O[C@H]1C[C@@H]2[C@@]3(C)CCC[C@](C)(CC)[C@@H]3CC[C@@]2(C)[C@@H]2C=CC3=C(C(=O)OC3(C)O)[C@@]12C (stereo not given in full) | > 10
18 | CCO[C@@H]1C[C@H]2[C@]3(C)CC[C@H]4[C@@](C)(CC)CCC[C@]4(C)[C@H]3C[C@H](OC(=O)CC(O)C(C)C)[C@]2(C)C2=C1C(C)(O)OC2=O (stereo not given in full) | 4.4 (≈ 7.47 µM)
19 | CC[C@@]1(C)CCC[C@]2(C)[C@H]3C[C@H](OC(=O)CC(O)C(C)C)[C@]4(C)C=C(C(C)=O)[C@H](O)C[C@H]4[C@]3(C)CC[C@@H]12 (stereo not given in full) | 9.5 (≈ 18.4 µM)
20 | CCC(O)CC(=O)O[C@H]1C[C@H]2[C@@](C)(CC[C@H]3[C@@](C)(CC)CCC[C@]23C)[C@@H]2C[C@@H](O)C(C(C)=O)=C[C@@]12C (stereo not given in full) | > 10
